Measured values: ChEMBL document CHEMBL3525931, “Stereoselective interaction of pantoprazole with ABCG2. II. In vitro flux analysis” (Drug Metab Dispos, 2012)
One block for each molecule: values may come before it.

Experiments:
[1] = Permeability surface area for passive diffusion in MDCK2 cells assessed as transport at 3 to 200 uM after 0.5 to 1 hrs by HPLC method; assay type: ADME, cell-based, Canis lupus familiaris; conditions: dog, mdck-ii
Summary of the method: (§1)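 PS_D (passive diffusion) derived from observed permeability of single PAN isomers across empty-vector (pcDNA3.1) MDCKII monolayers (TEER >200 Ω·cm²). Both A→B and B→A directions in serum-free Opti-MEM I at 37°C, with [3H]mannitol as paracellular marker. Receiver sampled at 0.5 and 1 h, PAN measured by HPLC-UV. PS_D calculated from a three-compartment model equation at each donor concentration.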

[2] = Permeability surface area for passive diffusion in MDCK2 cells assessed as transport at 3 uM after 0.5 to 1 hrs by HPLC method; assay type: ADME, cell-based, Canis lupus familiaris; conditions: dog, mdck-ii; summary of the method: as §1
[3] = Permeability surface area for passive diffusion in MDCK2 cells assessed as transport at 10 uM after 0.5 to 1 hrs by HPLC method; assay type: ADME, cell-based, Canis lupus familiaris; conditions: dog, mdck-ii; summary of the method: as §1
[4] = Permeability surface area for passive diffusion in MDCK2 cells assessed as transport at 30 uM after 0.5 to 1 hrs by HPLC method; assay type: ADME, cell-based, Canis lupus familiaris; conditions: dog, mdck-ii; summary of the method: as §1
[5] = Permeability surface area for passive diffusion in MDCK2 cells assessed as transport at 50 uM after 0.5 to 1 hrs by HPLC method; assay type: ADME, cell-based, Canis lupus familiaris; conditions: dog, mdck-ii; summary of the method: as §1
[6] = Permeability surface area for passive diffusion in MDCK2 cells assessed as transport at 200 uM after 0.5 to 1 hrs by HPLC method; assay type: ADME, cell-based, Canis lupus familiaris; conditions: dog, mdck-ii; summary of the method: as §1
[7] = substrate: COc1ccnc(C[S@@+]([O-])c2nc3cc(OC(F)F)ccc3[nH]2)c1OC; experiment: (§2) Drug transport in MDCK2 cells expressing rat ABCG2 assessed as ABCG2-mediated transport by HPLC method; assay type: ADME, cell-based, MDCK-II
Summary of the method: (§3)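 Kinetics came from the same Transwell bidirectional flux runs in rat Abcg2- or human ABCG2-MDCKII, with donor 3–200 μM single isomer. Cellular concentrations were predicted from a three-compartment model using PS_D from mock cells and PS_PC from mannitol. Apparent apical efflux permeability was fitted against predicted cellular concentration by saturable kinetics to give K_M and T_max.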

[8] = substrate: COc1ccnc(C[S@+]([O-])c2nc3cc(OC(F)F)ccc3[nH]2)c1OC; experiment: as §2; assay type: ADME, cell-based, MDCK-II; summary of the method: as §3
[9] = substrate: COc1ccnc(C[S@@+]([O-])c2nc3cc(OC(F)F)ccc3[nH]2)c1OC; experiment: (§4) Drug transport in MDCK2 cells expressing human ABCG2 assessed as ABCG2-mediated transport by HPLC method; assay type: ADME, cell-based, MDCK-II; summary of the method: as §3
[10] = substrate: COc1ccnc(C[S@+]([O-])c2nc3cc(OC(F)F)ccc3[nH]2)c1OC; experiment: as §4; assay type: ADME, cell-based, MDCK-II; summary of the method: as §3

Papp [1]: 244 uL/hr/cm2 | Papp [2]: 231 uL/hr/cm2 | Papp [3]: 242 uL/hr/cm2 | Papp [4]: 226 uL/hr/cm2 | Papp [5]: 251 uL/hr/cm2 | Papp [6]: 271 uL/hr/cm2
Molecule: COc1ccnc(C[S+]([O-])c2nc3ccc(OC(F)F)cc3[nH]2)c1OC (racemic) [PANTOPRAZOLE]

B1: Broad substrate specificity ATP-binding cassette transporter ABCG2 (Rattus norvegicus) (protein)
chain: MSSSNDHVLVPMSQRNKNGLPGMSSRGARTLAEGDVLSFHHITYRVKVKSGFLVRKTAEKEILSDINGIMKPGLNAILGPTGGGKSSLLDVLAARKDPRGLSGDVLINGAPQPANFKCSSGYVVQDDVVMGTLTVRENLQFSAALRLPKAMKTHEKNERINTIIKELGLDKVADSKVGTQFTRGISGGERKRTSIGMELITDPSILFLDEPTTGLDSSTANAVLLLLKRMSKQGRTIIFSIHQPRYSIFKLFDSLTLLASGKLMFHGPAQKALEYFASAGYHCEPYNNPADFFLDVINGDSSAVMLNRGEQDHEANKTEEPSKREKPIIENLAEFYINSTIYGETKAELDQLPVAQKKKGSSAFREPVYVTSFCHQLRWIARRSFKNLLGNPQASVAQLIVTVILGLIIGALYFGLKNDPTGMQNRAGVFFFLTTNQCFTSVSAVELFVVEKKLFIHEYISGYYRVSSYFFGKLVSDLLPMRFLPSVIYTCILYFMLGLKRTVEAFFIMMFTLIMVAYTASSMALAIAAGQSVVSVATLLMTISFVFMMLFSGLLVNLRTIGPWLSWLQYFSIPRYGFTALQHNEFLGQEFCPGLNVTMNSTCVNSYTICTGNDYLINQGIDLSPWGLWRNHVALACMIIIFLTIAYLKLLFLKKYS
Km [7]: 1.85 µM | Km [8]: 0.25 µM

B2: Broad substrate specificity ATP-binding cassette transporter ABCG2 (Homo sapiens) (protein)
chain: MSSSNVEVFIPVSQGNTNGFPATASNDLKAFTEGAVLSFHNICYRVKLKSGFLPCRKPVEKEILSNINGIMKPGLNAILGPTGGGKSSLLDVLAARKDPSGLSGDVLINGAPRPANFKCNSGYVVQDDVVMGTLTVRENLQFSAALRLATTMTNHEKNERINRVIQELGLDKVADSKVGTQFIRGVSGGERKRTSIGMELITDPSILFLDEPTTGLDSSTANAVLLLLKRMSKQGRTIIFSIHQPRYSIFKLFDSLTLLASGRLMFHGPAQEALGYFESAGYHCEAYNNPADFFLDIINGDSTAVALNREEDFKATEIIEPSKQDKPLIEKLAEIYVNSSFYKETKAELHQLSGGEKKKKITVFKEISYTTSFCHQLRWVSKRSFKNLLGNPQASIAQIIVTVVLGLVIGAIYFGLKNDSTGIQNRAGVLFFLTTNQCFSSVSAVELFVVEKKLFIHEYISGYYRVSSYFLGKLLSDLLPMRMLPSIIFTCIVYFMLGLKPKADAFFVMMFTLMMVAYSASSMALAIAAGQSVVSVATLLMTICFVFMMIFSGLLVNLTTIASWLSWLQYFSIPRYGFTALQHNEFLGQNFCPGLNATGNNPCNYATCTGEEYLVKQGIDLSPWGLWKNHVALACMIVIFLTIAYLKLLFLKKYS
Km [9]: 5.32 µM | Km [10]: 0.59 µM
